An excerpt weighted towards active compounds, which were near 3.1% of everything screened.
RAM inhibit: yeast RAM network inhibition; S. cerevisiae dse1pr::URA3 reporter, 5-FOA growth OD615, 2 d; analog-sensitive cbk1-as2 kinase mutant strain; inhibition, % at 50 µM; hit rate 1.8% among 190,000; AID 868;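 active means inhibition above a set limit, 3 SD over mean compound inhibition, cut at about 8.4% in these data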;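 further: 0% = DMSO-only wells with no growth and 100% = 10 µM 1-NA-PP1 full growth; inhibition rescues growth on 5-FOA so higher OD means more RAM inhibition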
Yeast lifespan up: extends the lifespan of yeast; AID 775; S. cerevisiae growth with nicotinamide, OD615; deaD strain in restrictive glucose medium; hit rate 0.68% among 130,000; inhibition of the nicotinamide effect, % at 10 µM;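 active means inhibition above a set limit, placed 3 SD over the median of all compounds, cut at about 26% in these data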;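 further: 0% = nicotinamide-treated wells and 100% = cells grown without nicotinamide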
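assay system = DeaD-strain S. cerevisiae | measured by = absorbance at 615 nm | probe or stimulus = nicotinamide 1.5 mM | buffer or medium = CSMM-D glucose medium, restrictive | times = 48 h at 30 °C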
Insulin prom up: MIN6 insulin promoter up-regulation. z-score at 5 µM. MIN6 insulin promoter-GFP reporter, high-content imaging; stronger effect = higher value. hit rate 0.3% among 190,000;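 active means z-score above 3 at 5 µM with at least 500 cells counted in the well; inconclusive means wells under 500 cells, flagged as cytotoxic or low count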
Yeast growth inh: chemicals that inhibit yeast BB579 growth in restrictive medium (lifespan-shortening candidates). S. cerevisiae BB579 growth, OD615, 48 h. inhibition, % at 10 µM. hit rate 0.51% among 140,000. AID 804;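 active means inhibition above a set limit, 3 SD over the mean compound inhibition, cut at about 44% in these data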
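controls = amphotericin B 10 µg/mL, positive | assay system = DeaD yeast strain BB579 | schedule = 48 h compound exposure at 30 °C after 4 h preincubation | detection = OD615 turbidity measurement | medium = restrictive CSMM-D medium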
Insulin prom inh: TRM-6 insulin promoter activity inhibition. TRM-6 cells, insulin promoter-eGFP reporter, imaging; reporter expression induced with tamoxifen. inhibition, % at 2 µM. hit rate 0.9% among 130,000;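 active means inhibition above the mean plus 3 SD, with well images judged a real hit on visual review, cut at about 60% in these data, passing the limit was not always enough; inconclusive means inhibition over the cutoff but images rejected on review; inactive means inhibition not above the cutoff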
RAM efflux-def: RAM network inhibition, efflux-deficient strain. S. cerevisiae efflux-deficient reporter strain, 5-FOA growth OD615, 2 days. max inhibition, %. 1,200 tested, under 10 active. shares compounds with RAM inhibit; call rule not given here;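 further: plate controls were vehicle for no effect and reference inhibitor for full effect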
Starred values were filed as active, the others as inactive; u = inconclusive; x = not tested or not shown.

SMILES | RAM inhibit | Yeast lifespan up | Insulin prom up | Yeast growth inh | Insulin prom inh | RAM efflux-def
Cc1cc(C)n(C(N)=NC(=O)c2ccc([N+](=O)[O-])cc2)n1 | x | x | -0.17 | x | x | x
CCn1c(=O)c(C(=O)NCCc2ccccc2)c(O)c2ccccc21 | 12.3* | -0.8 | -0.3 | -38.5 | 0.0 | 3.9
CCCC1=C/C(=C/c2ccc(-c3ccccc3OC)o2)C(=O)O1 | 7.7 | 5.0 | 0.11 | -51.4 | -150.0 | x
Cc1cc(C(=O)CCl)c(C)n1CCc1ccc(Cl)cc1 | 12.7* | x | 0.38 | x | x | 5.2
CCN1/C(=C/C=C/C=C/c2sc3ccccc3[n+]2CC)Sc2ccccc21 | 22.5* | 14.4 | x | 83.7* | -354.6 | 8.7
CCCOc1ccc(N2C(=O)CC(N(CCc3ccccc3)C(=O)c3ccccc3)C2=O)cc1 (configuration not stated) | 12.0* | x | -0.14 | x | x | 1.1
COc1cccc(C(=O)C2CN(c3ccccc3)CC2c2ccc(Cl)cc2)c1 (configuration not stated) | 14.9* | 5.0 | 0.11 | -29.3 | 3.0 | 6.3
O=S1(=O)CCC(NC(=S)N2CCOCC2)C1 (configuration not stated) | -0.6 | 13.1 | 0.44 | -38.4 | x | x
O=C(CCCSc1nnc(SCCCC(=O)c2ccc(F)cc2)s1)c1ccc(F)cc1 | 14.5* | -4.8 | 0.73 | -26.6 | x | 4.3
CCN=C1SC(C(=O)Nc2ccc(OC)cc2)CC(=O)N1CC (configuration not stated) | 0.7 | x | -0.6 | x | x | x
O=C(Nc1ccc(Oc2ccc3ccccc3c2)cc1)c1ccco1 | 15.3* | -23.5 | -0.35 | -23.4 | x | 4.3
Cn1c(SCC(=O)N2CCc3ccccc32)nnc1-c1ccc(S(=O)(=O)N2CCCC2)cc1 | 11.7* | 0.8 | 2.39 | -15.4 | -19.4 | 2.6
COc1ccccc1Nc1ccc(C(=O)NCc2cccs2)cn1 | 0.6 | x | -0.38 | x | 30.8 | x
CC(Sc1nc(-c2ccccc2)cc(C(F)(F)F)n1)C(=O)Nc1sc2c(c1C(N)=O)CCC2 (configuration not stated) | 0.8 | 0.4 | 0.35 | -14.3 | -3.5 | x
COc1cccc(NC(=S)NCCC(c2ccccc2)c2ccccc2)c1 | 12.1* | -13.8 | -1.09 | 24.3 | x | 3.9
CCC1C(c2ccccc2)N(C)C(c2ccccc2)CC1(O)c1ccccc1 (configuration not stated) | -0.1 | x | -0.79 | x | x | x
O=C(Nc1ccccc1)C1=C[C@@H](C2CCCCC2)C[C@@H](OCc2ccc(CO)cc2)O1 | 11.9* | x | -0.64 | x | x | 5.5
CN(CCOc1ccccc1)S(=O)(=O)c1ccc2oc3ccccc3c2c1 | 14.6* | 3.4 | 0.49 | -41.6 | 16.1 | 7.2
Nc1ccc(NC(=O)c2cccs2)c(Cl)c1 | 0.8 | -20.2 | 0.19 | -7.6 | -100.0 | x
CCCCCOc1ccc(CSc2ncn[nH]2)cc1 | 23.9* | x | -0.94 | -26.4 | 61.5 | 0.8
Cc1nn(-c2ccccc2C(F)(F)F)c(=O)c2noc(C)c12 | x | x | 0.48 | x | x | x
O=S(=O)(NCCSCc1ccc(Cl)cc1Cl)c1ccc2c(c1)OCCO2 | 11.7* | 0.9 | -0.25 | -43.4 | -33.3 | 2.6
Cc1ccc(C(=O)/C=C/c2ccc(-c3ccccc3[N+](=O)[O-])o2)cc1 | 14.6* | -0.7 | 0.12 | -13.0 | -29.6 | 3.4
C=CCOc1cccc(/C=C2\C(=O)N(Cc3ccc(C)cc3)C(C)=C2C(=O)OC)c1 | 17.8* | 7.1 | x | -19.9 | x | 4.2
CN(C)CCNc1c2c(nc3nnnn13)CCCC2 | 3.1 | x | -0.06 | x | 0.0 | x
SMILES | RAM inhibit | Yeast lifespan up | Insulin prom up | Yeast growth inh | Insulin prom inh | RAM efflux-def
COc1ccc(C(=O)/C=C/Nc2ccc(S(=O)(=O)Nc3onc(C)c3C)cc2)cc1 | 12.8* | 5.2 | -0.03 | -21.5 | 29.9 | 5.4
O=C(CSCc1ccccc1Cl)NN1C(=O)c2ccccc2C1=O | -0.9 | -0.8 | -0.8 | -31.5 | x | x
COC(=O)Cn1c2ccc(F)cc2c2nc(C)sc21 | -0.2 | -14.7 | 0.18 | -26.0 | x | x
CC(=O)Nc1c2c3c(cccc3n(C)c1=O)C(=O)c1ccccc1-2 | 0.7 | -5.2 | x | -8.0 | 21.4 | x
OCC[C@H]1C[C@H](O)[C@@H](O)[C@@]2(CCCCO2)O1 | 0.5 | 2.1 | 0.14 | -15.9 | 0.0 | x
CCCc1cc(Nc2ccccc2OCC)n2ncnc2n1 | 0.8 | -7.4 | 0.47 | -40.7 | -34.3 | x
CCOC(=O)c1ccc(NC(=S)NC(=O)COc2ccccc2)cc1 | 11.5* | 4.7 | -0.71 | -33.5 | 53.1 | 2.3
Fc1ccc2nc(Nc3nc4cc5c(cc4s3)OCCO5)sc2c1 | 4.5 | -2.4 | 0.68 | -40.7 | -64.0 | x
CCOC(=O)c1ccc(NC(=O)COC(=O)c2cccc(Oc3ccccc3)c2)cc1 | 12.0* | 7.9 | 0.34 | -49.7 | 26.7 | 2.9
O=C(COC(=O)CCc1c[nH]c2ccccc12)NC(c1ccccc1)c1ccccc1 | 17.1* | -4.7 | -0.37 | -22.1 | 14.8 | 2.1
Cc1cccc(-n2nnc(C(=O)NCc3ccccn3)c2N)c1 | 1.2 | -22.4 | 0.16 | -32.4 | x | x
O=C(COC(=O)c1ccc(CSc2ccc(Cl)cc2)cc1)Nc1ccccc1 | 11.5* | 10.3 | 1.07 | -48.5 | x | 2.1
CC(=O)O[C@@H]1[C@@]2(C)O[C@H]2CC[C@]23O[C@H]2[C@H](OC3=O)C2=C(C)C(=O)O[C@@]21O | 0.7 | 2.9 | -0.21 | -49.5 | -14.3 | x
CCOCCCNC(=O)c1cc(=O)n(Cc2cccc(C)c2)c2ccccc12 | 11.8* | x | -0.29 | x | -25.0 | 1.2
COc1ccccc1-c1ccc(/C=C2/C=C(CC(C)C)OC2=O)o1 | 14.2* | 6.0 | 0.44 | -35.7 | 28.6 | 9.9
O=C(Nc1ccccc1)C1=C[C@H](C2CCCCC2)C[C@H](OCc2ccc(CO)cc2)O1 | 14.2* | x | -1.76 | x | x | 4.6
COCCNC(=S)N(CCc1c(C)[nH]c2ccccc12)Cc1ccco1 | 2.2 | x | -0.99 | x | -94.4 | x
O=c1cc(CNc2cc(Cl)ccc2Cl)nc2sccn12 | -0.4 | -6.6 | x | -36.6 | 0.0 | x
Cc1ccc2cc(C#N)c(NCCNC(=O)C3CC3)nc2c1C | 2.6 | -15.2 | -1.19 | -37.4 | x | x
Cc1ccc(-c2nnc(SCC(=O)Nc3cccc(C(=O)N4CCOCC4)c3)n2C)cc1 | 0.4 | 2.7 | -0.08 | 13.9 | 11.5 | x
Cc1ccc(-c2cc(=O)c3cc(Cl)ccc3[nH]2)cc1 | 0.5 | x | -0.35 | x | x | x
CCOc1cc(C2NN=C(c3ccccc3)S2)ccc1OCc1ccccc1Cl (configuration not stated) | 12.6* | -25.5 | -0.08 | -59.9 | x | 4.0
COC(=O)c1cc2c(ccn2-c2ccc(F)cc2)n1Cc1ccc(OC)cc1 | 15.3* | 5.6 | 0.14 | -31.9 | 29.7 | 4.0
Cc1ccc(O)c(-c2cc(-c3ccccc3[N+](=O)[O-])[nH]n2)c1 | 3.5 | -9.3 | 0.04 | -6.0 | 0.0 | x

Screening data deposited in PubChem by several laboratories.
